Tn6 DDE FP = inhibitors of Tn6 peptide binding to human fibrin DD(E); P02675; Fibrin DD(E) TRITC-Tn6 fluorescence polarization displacement; inhibition, % at 8.3 µM; 370,000 compounds, 0.21% hits;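 active means inhibition above a per-campaign cutoff: mean of compounds within control limits plus 3 SD, cut at about 15% in these data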
Target sequence (P02675 whole entry, looked up): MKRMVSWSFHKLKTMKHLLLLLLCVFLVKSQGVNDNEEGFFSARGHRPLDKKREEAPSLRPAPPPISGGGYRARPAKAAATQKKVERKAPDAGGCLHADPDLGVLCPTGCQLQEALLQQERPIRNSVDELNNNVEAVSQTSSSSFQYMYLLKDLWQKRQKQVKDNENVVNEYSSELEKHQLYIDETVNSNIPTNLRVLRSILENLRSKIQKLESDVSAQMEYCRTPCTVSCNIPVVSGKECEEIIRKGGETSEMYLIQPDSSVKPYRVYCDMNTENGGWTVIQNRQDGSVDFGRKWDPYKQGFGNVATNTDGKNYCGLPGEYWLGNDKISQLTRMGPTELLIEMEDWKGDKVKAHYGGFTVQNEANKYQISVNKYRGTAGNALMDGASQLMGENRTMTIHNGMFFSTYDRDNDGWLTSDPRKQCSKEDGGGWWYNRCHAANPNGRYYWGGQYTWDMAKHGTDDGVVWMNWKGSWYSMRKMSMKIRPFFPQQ
NRP1-CendR mod = NRP-1/CendR interaction modulation; FAM-RPARPAR peptide binding to NRP-1, fluorescence polarization; inhibition, % at 25 µM; 360,000 compounds, 0.85% hits; AID 602438;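 active means inhibition or corrected inhibition above about 18%, plus a signal ratio from 0.5 to 1.5, limit read from the data, passing the limit was not always enough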
DDE Tn7 FP inh = inhibitors of Tn7 peptide binding to human fibrin DD(E) | P02675 | FP displacement of FITC-Tn7 peptide from fibrin DD(E); 0% = median of compound wells per plate | inhibition, % at 8.3 µM | 370,000 compounds, 0.13% hits;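 active means inhibition above the mean of compounds falling within the control limits plus 3 SD of them, cut at about 14% in these data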
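Measure: % inhibition scaled between sample-field median and high-control FP; Test system: human fibrin DD(E); Quantity: 2 µM final DD(E) protein; Doses: one dose, 8.3 µM nominal; Schedule: compound with protein 10 min, then 3 h after probe, room temperature; Detection: fluorescence polarization; Medium: Tris buffer with calcium and detergent, pH 7.8.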
aDG glyco act = increases alpha dystroglycan glycosylation | AID 624168 | Pro5-aDG cells, alpha-DG glycosylation AlphaScreen (IIH6); 0% Pro5, 100% B10-LARGE cell signal | activation, % at 10 µM | 360,000 compounds, 0.22% hits;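 active means activation of at least 8% versus controls, or a plate z-score of at least 8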;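 further: Pro5 are CHO cells carrying HIG-tagged alpha-DG that lacks glycosylation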
DDE Tn7 confirm = confirmation of inhibitors of Tn7 binding to human fibrin DD(E). shares compounds with DDE Tn7 FP inh. FP displacement of TRITC-Tn7 peptide from DD(E); 0% set at plate's compound-well median. inhibition, % at 8.3 µM. 460 compounds, 5% hits;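 active means inhibition above the campaign cutoff, the mean of compounds within control limits plus 3 SD, cut at about 14% in these data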;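 further: displacers lower polarization since freed probe rises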
DDE Tn7 FP ctr = counter-screen hit for Tn7 peptide-fibrin DD(E) binding disruption. shares compounds with DDE Tn7 FP inh. TRITC-Tn7 probe displacement, fluorescence polarization. inhibition, % at 8.3 µM. 460 compounds, 3% hits;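 active means inhibition above the cutoff, the mean of compounds lying between the control bounds plus 3 SD of those compounds, cut at about 17% in these data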
Hits are given with their value; n = inactive; x = no result given. Compounds with a hit are over-represented: about 1.3% of the library has one in this group of screens.

SMILES	Tn6 DDE FP	NRP1-CendR mod	DDE Tn7 FP inh	aDG glyco act	DDE Tn7 confirm	DDE Tn7 FP ctr
Cc1noc(C)c1COc1ccc(C(=O)N2CCN(S(=O)(=O)c3cccc(F)c3)CC2)cc1	n	n	n	n	x	x
CC(C)(CNC(=O)c1ccc(NS(=O)(=O)c2ccc(F)cc2)cc1)N1CCOCC1	n	n	n	n	x	x
COC(=O)c1cc2c(c3c4cc(OC)ccc4n(C(=O)c4ccccc4)c13)C(=O)N(Cc1ccco1)C2	n	x	n	x	x	x
COc1ccccc1-c1noc2c1C(=O)N(Cc1cn(-c3ccccc3OC)nn1)CC2	n	n	n	n	x	x
CC1(c2ccccc2)NC(=O)N(CC(=O)Nc2ccc(N3CCOCC3)cc2N2CCOCC2)C1=O (configuration not stated)	n	n	14	n	n	n
COc1ccccc1NS(=O)(=O)c1cc(C(=O)Nc2ccc(S(=O)(=O)Nc3onc(C)c3C)cc2)ccc1C	n	n	n	n	x	x
O=C(CSc1nnc(Cc2ccccc2)o1)NCCN1C(=O)CSC1=O	n	n	16	n	n	n
COc1cccc(C(=O)N/N=c2/oc3ccccc3cc2C(N)=O)c1	n	n	14	n	n	n
Cc1nc(C)c(C(=O)NCc2ccc(Cl)cc2)o1	x	n	x	n	x	x
CCC1=Nc2cc(C(=O)O)ccc2Sc2ccc(Cl)cc21	n	n	15	n	n	n
COC(=O)[C@@]12CCCCN1[C@H](c1ccc(-c3ccc(OC)cc3)cc1)[C@@H]1C(=O)N(C)C(=O)[C@@H]12	n	n	n	n	x	x
O=C(NNC(=O)c1cc(-c2ccccc2)nc2ccccc12)c1csc(N2CCOCC2)n1	n	n	14.6	n	n	n
COC(=O)CCC[C@H](C)[C@@H](NS(=O)(=O)c1ccc(C)cc1)C(C)(C)C	n	x	n	x	x	x
N#Cc1ccc(Cn2nnc(-c3ccc(N4CCOCC4)cc3)n2)cc1	n	x	n	x	x	x
O=C(CSc1nc2c(cnn2-c2ccc(F)cc2)c(=O)[nH]1)N1CCCCC1	n	n	15	n	n	n
O=C(NCc1ccc(Cl)cc1)c1ccc(Cn2cc(C(F)(F)F)ccc2=O)cc1	n	n	49	n	27	n
O=c1oc2cc(O)ccc2cc1-c1nc2ccccc2o1	n	n	38	n	14	n
COc1ccc(S(=O)(=O)N2CCN(CC(=O)NCCc3cccs3)CC2)cc1	n	n	15	n	n	n
Cc1cccc(OCc2nn[nH]n2)c1C	n	n	n	n	x	x
CC(C)c1ccccc1NC(=O)CSc1n[nH]c(=O)n1C1CC1	n	n	14	n	n	n
COc1ccc(S(=O)(=O)N2CCC(C(=O)N3CCCC3)CC2)cc1Cl	n	n	15	n	n	n
C[C@@H]1CN(c2ccc(N3CCN(C(=O)OC(C)(C)C)C[C@@H]3C)cc2C#N)C[C@H](C)O1	n	x	n	x	x	x
Cc1nn(C)c(C)c1CCC(=O)O	n	n	14	n	n	n
CCN(CC)S(=O)(=O)c1cccc(C(=O)N/N=C2\CCCC(=O)C2)c1	n	n	25	n	n	n
CCOC(=O)C[C@H]1c2ccc(C(F)(F)F)cc2S(=O)(=O)N1C1CCCC1	n	n	n	n	x	x
SMILES	Tn6 DDE FP	NRP1-CendR mod	DDE Tn7 FP inh	aDG glyco act	DDE Tn7 confirm	DDE Tn7 FP ctr
CC(=O)n1c2ccccc2c2ccccc21	n	n	13.9	n	n	n
COC(=O)C1=C(C)N(Cc2ccc(C(F)(F)F)cc2)C(=NCc2ccccc2)NC1c1cccc(Cl)c1 (configuration not stated)	n	x	n	x	x	x
O=C(Nc1cccc(OC(F)(F)F)c1)c1ccc(-c2cccnc2)c2ccoc12	n	n	14.0	n	n	n
Cc1ccc(C(=O)OCC(=O)c2ccc(Br)cc2)cc1S(=O)(=O)N1CCOCC1	n	n	n	n	x	x
CCOC(=O)N1CCN(S(=O)(=O)c2ccc(C(=O)Nc3sc4c(c3C#N)CCC4)cc2)CC1	n	n	n	n	x	x
C#CCn1cc(/C=N/NC(=O)c2cc3ccccc3o2)c2ccccc21	n	n	18	n	14	n
Cc1ccc(S(=O)(=O)Nc2ccccc2OC(C(=O)OC(C)(C)C)C(=O)OC(C)(C)C)cc1	n	n	n	n	x	x
O=C(CNC(=O)c1ccccc1F)Nc1ccncc1	n	n	n	n	x	x
Cc1cccc(NC(=O)c2nc[nH]c2C(=O)N(C)CCO)c1	n	x	n	x	x	x
Cc1ccc(CC(=O)Nc2ccc(F)c([N+](=O)[O-])c2)cc1	n	n	15	n	n	n
COc1ccccc1-c1ccc2c(c1)C(C)(Cc1cccc(C#N)c1)C(=O)N2 (configuration not stated)	n	n	16	n	n	n
COc1ccccc1-c1ccc2c(c1)C(C)(Cc1ccc(Cl)cc1)C(=O)N2 (configuration not stated)	n	n	n	n	x	x
COc1ccc2c3c(cccc13)OC2=O	n	n	n	n	x	x
COc1ccccc1-c1sc2ccccc2c1-c1ccc(O)cc1	n	n	n	n	x	x
CC(C)(C)N1C(=O)c2ccccc2NC(=O)C1C(=O)NCc1ccco1 (configuration not stated)	n	n	n	n	x	x
CC(NC(=O)COC(=O)[C@@H]1CCCN1S(=O)(=O)c1ccccc1F)C12CC3CC(CC(C3)C1)C2 (some centres not stated)	n	n	13.9	n	n	n
COC(=O)C1CCC(CNC(=O)C(Cc2ccc3c(c2)OCO3)NC(C)=O)CC1 (configuration not stated)	n	x	n	x	x	x
COC[C@H](NS(=O)(=O)c1ccc(Br)cc1F)[C@@H](O)c1ccccc1	n	n	n	n	x	x
C=CCNS(=O)(=O)c1ccc(OCC(=O)OC)cc1	n	n	16	n	n	n
COc1ccccc1C(=O)NCC(=O)OCC(=O)Nc1ccc2[nH]c(=O)[nH]c2c1	n	n	15	n	n	n
Cc1ccc(C2C(C(=O)c3cccs3)=C(O)C(=O)N2c2nnc(C)s2)cc1 (configuration not stated)	n	n	32	n	n	n
Cc1nc2c(-c3ccccc3)c(C)[nH]n2c(=O)c1Cc1ccccc1	n	n	n	n	x	x
O=C(Cn1c(Cc2ccccc2)nc2ccccc21)NCc1ccc2c(c1)OCO2	n	n	15	n	n	n
Cc1ccc(-c2cc(C(=O)NNC(=O)c3csc(N4CCOCC4)n3)c3ccccc3n2)cc1	n	n	n	n	x	x
CCc1ccccc1NC(=O)CNC(=O)c1ccc(OCc2cn3ccccc3n2)cc1	n	n	n	n	x	x
CC1CCC(NC(=O)c2cc3c(=O)n(C)c4ccccc4c3n2C)CC1 (configuration not stated)	n	n	14	n	n	n
O=C(CSc1nc(-c2ccccc2)cc(=O)[nH]1)Nc1ccc(F)c(F)c1	n	n	14	n	n	n
COCCn1c(COc2cccc(OC)c2)nnc1SCC(=O)NC1CCCCC1	n	n	19	n	n	n
